Experimental data from ChEMBL document CHEMBL1125639, “Synthesis and resolution of (+-)-7-chloro-8-hydroxy-1-(3'-iodophenyl)-3-methyl-2,3,4,5-tetrahydro- 1H-3- benzazepine (TISCH): a high affinity and selective iodinated ligand for CNS D1 dopamine receptor” (J Med Chem, 1991).
Where “and” joins values, the source holds several entries; their conditions need not be identical. Equal entries are not always repeated.

What was measured:
Rattus norvegicus [1] = experiment: Biodistribution of compound in rats liver after an intravenous injection was measured at 30 min; assay type: ADME, organism-based; settings: in vivo, 0.5 h
Outline: (§1)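 Male Sprague-Dawley rats (225-300 g), free access to food and water. Under ether anesthesia, given 0.2 mL saline containing 125I-labelled ligand (2-5 μCi, ~2200 Ci/mmol) into the femoral vein. Killed by cardiac excision at set times. Organs removed, weighed and gamma-counted. % dose/organ is taken against diluted injectate aliquots, with blood and muscle assumed to be 7% and 40% of body weight. Mean of 3 rats ± std dev.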

Rattus norvegicus [2] = experiment: Biodistribution of compound in rats thyroid after an intravenous injection was measured at 1 hr; assay type: ADME, organism-based, Thyroid gland; settings: in vivo; outline: as §1
Rattus norvegicus [3] = experiment: Biodistribution of compound in rats lung after an intravenous injection was measured at 4 hr; assay type: ADME, organism-based; settings: in vivo; outline: as §1
Rattus norvegicus [4] = experiment: Biodistribution of compound in rats skin after an intravenous injection was measured at 4 hr; assay type: ADME, organism-based, Zone of skin; settings: in vivo; outline: as §1
Rattus norvegicus [5] = experiment: Regional brain distribution of compound in rats striatum after an intravenous injection was measured at 1 hr; assay type: ADME, organism-based; settings: in vivo
Outline: (§2)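 After femoral-vein injection of [125I]-labeled ligand (2-5 μCi, ~2200 Ci/mmol, 0.2 mL saline, ether anesthesia) into male Sprague-Dawley rats (225-300 g), brains were dissected into cortex, striatum and cerebellum, weighed and gamma-counted. % dose/gram calculated against diluted initial dose; regional ratio = % dose/gram of region divided by that of cerebellum.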

Rattus norvegicus [6] = experiment: Biodistribution of compound in rats blood after an intravenous injection was measured at 4 hr; assay type: ADME, organism-based; settings: in vivo; outline: as §1
Rattus norvegicus [7] = experiment: Ratio of regional brain distribution in striatum to that of cerebellum at 4 hr after intravenous injection; assay type: ADME, organism-based; settings: in vivo; outline: as §2
Rattus norvegicus [8] = experiment: Biodistribution of compound in rats heart after an intravenous injection was measured at 2 min; assay type: ADME, organism-based; settings: in vivo; outline: as §1
Rattus norvegicus [9] = experiment: Biodistribution of compound in rats lung after an intravenous injection was measured at 24 hr; assay type: ADME, organism-based; settings: in vivo; outline: as §1
Rattus norvegicus [10] = experiment: Biodistribution of compound in rats kidney after an intravenous injection was measured at 4 hr; assay type: ADME, organism-based; settings: in vivo; outline: as §1
Rattus norvegicus [11] = experiment: Biodistribution of compound in rats kidney after an intravenous injection was measured at 30 min; assay type: ADME, organism-based; settings: in vivo, 0.5 h; outline: as §1
Rattus norvegicus [12] = experiment: Biodistribution of compound in rats skin after an intravenous injection was measured at 24 hr; assay type: ADME, organism-based, Zone of skin; settings: in vivo; outline: as §1
Rattus norvegicus [13] = experiment: Biodistribution of compound in rats lung after an intravenous injection was measured at 1 hr; assay type: ADME, organism-based; settings: in vivo; outline: as §1
Rattus norvegicus [14] = experiment: Biodistribution of compound in rats lung after an intravenous injection was measured at 30 min; assay type: ADME, organism-based; settings: in vivo, 0.5 h; outline: as §1
Rattus norvegicus [15] = experiment: Biodistribution ratio measured as the ratio of compound present in brain to that of blood at 30 minutes after intravenous injection; assay type: ADME, organism-based; settings: 0.5 h
Outline: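 Male Sprague-Dawley rats (225-300 g) given 0.2 mL saline containing [125I]-labeled ligand (2-5 μCi, ~2200 Ci/mmol) via femoral vein under ether anesthesia; sacrificed at set times by cardiac excision. Brain and blood weighed and gamma-counted against diluted injectate; ratio taken from % dose/gram values, 3 rats per time point.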

Rattus norvegicus [16] = experiment: Biodistribution of compound in rats muscle after an intravenous injection was measured at 30 min; assay type: ADME, organism-based, Muscle tissue; settings: in vivo, 0.5 h; outline: as §1
Rattus norvegicus [17] = experiment: Biodistribution of compound in rats kidney after an intravenous injection was measured at 1 hr; assay type: ADME, organism-based; settings: in vivo; outline: as §1
Rattus norvegicus [18] = experiment: Regional brain distribution of compound in rats cerebellum after an intravenous injection was measured at 4 hr; assay type: ADME, organism-based; settings: in vivo; outline: as §2
Rattus norvegicus [19] = experiment: Biodistribution of compound in rats brain after an intravenous injection was measured at 24 hr; assay type: ADME, organism-based; settings: in vivo
Outline: (§3)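 Rats (male Sprague-Dawley, 225-300 g) given the 125I ligand (2-5 μCi, ~2200 Ci/mmol) in 0.2 mL saline via the femoral vein under ether anesthesia, then killed at set times. Whole brain removed, weighed and gamma-counted. % dose/organ is taken against diluted injectate aliquots. Mean of 3 rats ± std dev.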

Rattus norvegicus [20] = experiment: Biodistribution of compound in rats liver after an intravenous injection was measured at 24 hr; assay type: ADME, organism-based; settings: in vivo; outline: as §1
Rattus norvegicus [21] = experiment: Regional brain distribution of compound in rats striatum after an intravenous injection was measured at 30 min; assay type: ADME, organism-based; settings: in vivo, 0.5 h; outline: as §2
Rattus norvegicus [22] = experiment: Biodistribution of compound in rats thyroid after an intravenous injection was measured at 30 min; assay type: ADME, organism-based, Thyroid gland; settings: in vivo, 0.5 h
Outline: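 Male Sprague-Dawley rats (225-300 g), free access to food and water; under ether anesthesia, 0.2 mL saline containing [125I]-labeled ligand (2-5 μCi, ~2200 Ci/mmol) injected into femoral vein; killed by cardiac excision under ether at set times. […] removed, weighed, gamma-counted; % dose/organ from comparison with diluted aliquots of injectate; mean of 3 rats ± std dev.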

Rattus norvegicus [23] = experiment: Biodistribution of compound in rats brain after an intravenous injection was measured at 1 hr; assay type: ADME, organism-based; settings: in vivo; outline: as §3
Rattus norvegicus [24] = experiment: Biodistribution of compound in rats heart after an intravenous injection was measured at 24 hr; assay type: ADME, organism-based; settings: in vivo; outline: as §1
Rattus norvegicus [25] = experiment: Regional brain distribution of compound in rats cerebellum after an intravenous injection was measured at 1 hr; assay type: ADME, organism-based; settings: in vivo; outline: as §2
Rattus norvegicus [26] = experiment: Biodistribution of compound in rats blood after an intravenous injection was measured at 1 hr; assay type: ADME, organism-based; settings: in vivo; outline: as §1
Rattus norvegicus [27] = experiment: Regional brain distribution of compound in rats cerebellum after an intravenous injection was measured at 2 min; assay type: ADME, organism-based; settings: in vivo; outline: as §2
Rattus norvegicus [28] = experiment: Regional brain distribution of compound in rats cerebellum after an intravenous injection was measured at 30 min; assay type: ADME, organism-based; settings: in vivo, 0.5 h; outline: as §2
Rattus norvegicus [29] = experiment: Biodistribution of compound in rats muscle after an intravenous injection was measured at 2 min; assay type: ADME, organism-based, Muscle tissue; settings: in vivo; outline: as §1

SMILES: CN1CCc2cc(Cl)c(O)cc2[C@@H](c2cccc(I)c2)C1
- Biodistribution (Rattus norvegicus [1]): 11.45
- Biodistribution (Rattus norvegicus [2]): 0.059
- Biodistribution (Rattus norvegicus [3]): 0.122
- Biodistribution (Rattus norvegicus [4]): 1.14
- Biodistribution (Rattus norvegicus [5]): 1.455
- Biodistribution (Rattus norvegicus [6]): 0.254
- Biodistribution (Rattus norvegicus [7]): 56.5
- Biodistribution (Rattus norvegicus [8]): 1.14
- Biodistribution (Rattus norvegicus [9]): 0.012
- Biodistribution (Rattus norvegicus [10]): 0.476
- Biodistribution (Rattus norvegicus [11]): 0.945
- Biodistribution (Rattus norvegicus [12]): 0.288
- Biodistribution (Rattus norvegicus [13]): 0.621
- Biodistribution (Rattus norvegicus [14]): 1.24
- Biodistribution (Rattus norvegicus [15]): 12.7%
- Biodistribution (Rattus norvegicus [16]): 9.3
- Biodistribution (Rattus norvegicus [17]): 0.883
- Biodistribution (Rattus norvegicus [18]): 0.011
- Biodistribution (Rattus norvegicus [19]): 0.001
- Biodistribution (Rattus norvegicus [20]): 3.84
- Biodistribution (Rattus norvegicus [21]): 7.09% and 5.23%
- Biodistribution (Rattus norvegicus [22]): 0.042 and 0.042%
- Biodistribution (Rattus norvegicus [23]): 0.568
- Biodistribution (Rattus norvegicus [24]): 0.001
- Biodistribution (Rattus norvegicus [25]): 0.129
- Biodistribution (Rattus norvegicus [26]): 0.847
- Biodistribution (Rattus norvegicus [27]): 1.03
- Biodistribution (Rattus norvegicus [28]): 0.248
- Biodistribution (Rattus norvegicus [29]): 10.8
